Laboratory results as given in publication PMC5035790 (Annals of Oncology, 2016).

Key:
p110γ = settings: read-out: IC50 p110γ; cited from earlier work
p110α = settings: read-out: IC50 p110α; cited from earlier work
plasma glucose = experiment: Plasma glucose and insulin pharmacodynamics; type: in vivo, human; settings: 33 of 51; blood glucose >200 mg/dl
advanced solid tumors = experiment: Tumor response by investigator, modified RECIST version 1.1; type: in vivo, human
In short: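 Solid-tumour patients (dose-escalation cohorts 0.1–1.2 mg/kg, expansion at 0.8 mg/kg) received a 1-h IV infusion on days 1, 8 and 15 of 28-day cycles until progression. Response was by investigator assessment using modified RECIST 1.1. PTEN loss by IHC was defined as 0% tumour cells staining, low as 1% to <5%, and positive as ≥5%.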

COc1c(OCCCN2CCOCC2)ccc2c1N=C(NC(=O)c1cnc(N)nc1)N1CCN=C21 [copanlisib, Copanlisib]
IC50 (p110γ): 6.4 nM
IC50 (p110α): 0.5 nM
non-diabetic patients receiving at least 1 dose of short-acting insulin (plasma glucose): 65%
tumor reduction (advanced solid tumors; 1 patient with endometrial carcinoma, 0.4 mg/kg cohort, stable disease): > 25%
objective response or stable disease for >4 cycles (advanced solid tumors; 10 patients without complete PTEN loss): none
partial response (PR) (advanced solid tumors; 48 patients with solid tumors, 2 patients, 1 confirmed, 1 unconfirmed): 4%
complete response (CR) (advanced solid tumors; 48 patients with solid tumors, one patient): 2%
disease progression by clinical judgment (advanced solid tumors; 48 patients with solid tumors, seven patients): 15%
patients with stable disease ≥6 cycles (advanced solid tumors; of the 15 patients with stable disease): 6 patients
cycles until CR (advanced solid tumors; patient with endometrial carcinoma, PIK3CA and PTEN mutations, complete PTEN loss, 0.8 mg/kg): 10 cycles
overall response rate (advanced solid tumors; patients with solid tumors): 6%
CR, PR, or stable disease lasting ≥6 cycles (advanced solid tumors; solid tumors at MTD with complete PTEN loss, 3 of 7): 43%
CR, PR, or stable disease (advanced solid tumors; solid tumors at MTD without PTEN loss, seven patients): none
